Bioassay records as filed in PubChem BioAssay.
Shown are actives, neighbours in structure and some others; about 2.6% of the full set was active somewhere.
Platelet DG rel: modulates dense granule release in human platelets. human platelet-rich plasma, SFLLRN dense granule ATP release, luminescence. inhibition, %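 (compounds screened at 7.5 µM in platelet-rich plasma)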. 300,000 tested, 0.22% active. AID 1663;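 active means mean replicate score, as percent of positive control, at or above 50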
SENP8 block-1: blocks human SENP8 cleavage of Nedd8 substrate; Q96LD8; recombinant SENP8, Nedd8 substrate fluorescence; inhibition, % at 20 µM; 360,000 tested, 0.64% active; AID 602440; in the data active means inhibition mostly above about 40%, no sharp cut-off; inactive means mostly below about 27%
SENP7 inh: inhibitors of human SENP7 protease | Q9BQF6 | recombinant SENP7, Z-RLRGG-aminoluciferin luminescence, 40 min | inhibition, % at 5 µM | 330,000 tested, 1.5% active | AID 434973;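 active means inhibition above about 50% at the single test dose, limit read from the data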;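 further: plate controls were DMSO with enzyme for no effect and no enzyme buffer wells for full effect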
SENP8 block-2: inhibitors of human SENP8 protease; purified SENP8, Z-RLRGG-aminoluciferin cleavage, luminescence; inhibition, % at 10 µM; 330,000 tested, 1.2% active; in the data active means inhibition above about 50%
SENP6 block: blocks the human protease SENP6. 330,000 tested, 1.8% active. Recombinant SENP6 catalytic domain, aminoluciferin luminescence. Q9GZR1. inhibition, % at 10 µM. AID 2599;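 active means inhibition above about 50% at the single tested dose, limit read from the data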;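 further: plate controls were DMSO wells with enzyme for no effect and DMSO wells lacking enzyme for full effect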
Target sequence (Q9GZR1 628-1112 limits assumed): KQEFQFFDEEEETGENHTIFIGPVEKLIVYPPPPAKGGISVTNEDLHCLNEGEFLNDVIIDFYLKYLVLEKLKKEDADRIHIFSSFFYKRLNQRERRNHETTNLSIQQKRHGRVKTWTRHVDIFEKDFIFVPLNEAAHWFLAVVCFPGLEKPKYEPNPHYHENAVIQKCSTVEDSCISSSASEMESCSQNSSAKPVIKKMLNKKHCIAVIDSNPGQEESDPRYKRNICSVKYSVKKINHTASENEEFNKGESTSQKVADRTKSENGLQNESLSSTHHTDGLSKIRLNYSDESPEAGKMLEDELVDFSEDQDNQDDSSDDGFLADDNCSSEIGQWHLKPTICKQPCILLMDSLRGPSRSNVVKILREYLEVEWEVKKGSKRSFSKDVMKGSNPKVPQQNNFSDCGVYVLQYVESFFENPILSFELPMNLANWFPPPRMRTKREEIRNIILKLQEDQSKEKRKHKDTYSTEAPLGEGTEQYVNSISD
SENP1 FRET inh: inhibitors of human SENP1 SUMO protease catalytic domain. Q9P0U3. recombinant SENP1 catalytic domain, CyPet-SUMO1-YPet FRET cleavage. inhibition, % at 10 µM. 360,000 tested, 0.21% active. AID 624204;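 active means inhibition at least 30% at 10 µM, raw YFP signal under a set limit, fluorescence ratio 0.5 to 1.5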;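 further: 0% = enzyme with DMSO and 100% = no enzyme wells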
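Test system: human SENP1 catalytic domain; medium: Tris pH 8 buffer plus EDTA, NaCl, BME, BSA, NP40, catalase; incubation: 50 min reaction at room temperature; technique: FRET, CFP and YFP emission; controls: no-enzyme low control and enzyme-plus-DMSO high control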
SENP8 inh conf: SENP8 (human) inhibition, single concentration confirmation; purified SENP8, Nedd8-AMC/pro-Nedd8 cleavage fluorescence, 30 min; inhibition, % at 25 µM; 1,400 tested, 15% active; shares compounds with SENP8 block-1; in the data active means inhibition mostly above about 39%, no sharp cut-off; inactive means mostly below about 34%
An asterisk follows results filed as active; / = not tested or not shown.

SMILES	Platelet DG rel	SENP8 block-1	SENP7 inh	SENP8 block-2	SENP6 block	SENP1 FRET inh	SENP8 inh conf
COc1cc(C)c2sc3ccccc3c(=O)c2c1NCCN(C)C	/	21.3	/	/	/	-42.1	/
CN(C)c1cccc2c1c(NC(=O)c1ccc(Cl)cc1)nn2C	-5.5	59.5*	1.9	-2.1	-13.6	0.3	20.7
Cc1cc(C)nc(Nc2nc3ccccc3o2)n1	9.5	14.7	-7.2	-1.7	-15.6	4.4	/
COc1ccc(NC(=O)c2cccc(S(=O)(=O)N3CCOCC3)c2)cc1	-1.4	14.0	-6.6	-7.7	-7.6	2.0	/
O=C1c2ccc3c4c(ccc(c24)C(=O)N1c1cccc(O)c1)C(=O)N(c1cccc(O)c1)C3=O	6.5	46.0*	19.4	6.0	22.5	4.0	46.5
CCN(Cc1nc(-c2cccc(C)c2)no1)C(=O)c1ccc2c(c1)OCO2	-3.0	10.7	-12.4	-8.9	-1.7	-1.2	/
CC(C)[C@@H](C(=O)N[C@@H](C(=O)O)c1ccccc1)N1C(=O)N2CCc3c([nH]c4ccccc34)[C@@]2(C)C1=O	14.2	43.5*	-4.3	-10.0	-15.0	1.8	17.6
CC(=O)c1cccc(-c2ccnc3c2CC(C(=O)Nc2ccccc2)O3)c1 (stereo not given)	/	6.8	/	/	/	-1.6	/
CCOc1ccc(NC(=S)Nc2ccc3nsnc3c2)cc1	-1.4	43.3*	-5.4	-7.8	-25.5	-25.8	38.8
C/C(=N\Nc1ccc(S(=O)(=O)Nc2ccc(Cl)cc2)cc1[N+](=O)[O-])c1ccc(N2CCOCC2)cc1	4.8	31.4	8.5	-2.4	-5.6	2.8	/
COc1ccc(NC(=O)c2cccc(S(=O)(=O)N3CCOCC3)c2)cn1	-36.6	79.6*	0.5	5.6	-2.8	1.3	5.3
O=C(O)Cc1ccc(C(=O)c2ccccc2)s1	-3.8	11.8	-1.5	0.5	1.0	-37.4	/
Cc1ccccc1C(=O)N1CCN(c2ccc(NC(=O)c3ccc([N+](=O)[O-])o3)cc2)CC1	-3.4	39.2*	9.3	5.5	-6.8	1.5	7.1
O=C(/C=C/c1cccs1)Nc1nncs1	8.3	0.9	19.6	1.5	24.3	0.8	/
CCN(CC)c1ccc(N=Cc2ccccc2[N+](=O)[O-])cc1	5.3	66.4*	7.1	-7.0	28.4	11.9	31.0
Cc1cc(N=Nc2ccc(Cl)cc2)cc(CN2CCOCC2)c1O	-0.7	18.7	-7.9	-13.4	-7.6	2.9	/
CCC(CO)Oc1cc(NCc2ccncc2)c2ncn(C(C)C)c2c1 (stereo not given)	/	41.3*	3.5	5.6	6.0	-21.2	28.7
O=C(Nc1ccc(N2CCN(Cc3ccccc3)CC2)cc1)c1cccnc1	-3.4	44.6*	-5.2	-0.5	-30.2	0.5	17.8
O=c1c(-c2ccccc2)c(O)c2ccccc2n1-c1ccccc1	10.6	-302.2	-0.7	6.4	-4.5	3.1	/
CCOC(=O)Nc1nnc(-c2ccccc2OC)s1	11.2	-172.9	5.3	-8.7	-21.8	-0.8	/
O=C1OC(N2C(=O)CC[C@H]2C(=O)Nc2ccc(Br)cc2F)c2ccccc21 (stereo not given in full)	-1.9	54.1*	-4.8	-0.5	-16.2	-0.1	5.8
C=CCC(C(=O)OC)(C(=O)OC)c1ccc([N+](=O)[O-])cc1[N+](=O)[O-]	4.4	42.5*	2.9	0.0	17.8	2.3	11.3
O=[N+]([O-])c1ccc(NN=C2CC3CCC2C3)c([N+](=O)[O-])c1 (stereo not given)	/	40.6*	/	/	/	4.8	-0.8
CCOC(=O)C(=CN=C(N)Nc1nc2ccccc2o1)C(=O)OCC	2.5	-219.4	6.5	-0.9	-6.7	-0.8	/
O=C(Nc1ccc(N2CCN(C(=O)c3ccccc3)CC2)cc1)c1ccc([N+](=O)[O-])o1	-0.9	51.3*	/	/	/	0.6	31.2
SMILES	Platelet DG rel	SENP8 block-1	SENP7 inh	SENP8 block-2	SENP6 block	SENP1 FRET inh	SENP8 inh conf
COC(=O)c1cc(-c2ccc(OC)c(OC)c2)n[nH]1	-1.8	17.0	9.3	2.7	-11.0	1.7	/
C#C[C@]1(O)CC[C@H]2[C@@H]3CCC4=CC(=O)CC[C@@H]4[C@H]3CC[C@@]21C	13.5	8.1	0.1	1.8	11.3	1.2	/
CCOC(=O)C1C2C=CC3(CN(Cc4cccs4)C(=O)C13)O2 (stereo not given)	-0.2	45.0*	-4.8	1.6	-1.4	1.6	6.3
CCNC(=S)N/N=C/c1ccc(C#N)cc1	0.3	13.4	5.3	4.8	-1.1	-0.5	/
COc1ccc(C(=O)N=c2sccn2C)cc1	2.8	-117.2	17.4	-8.0	14.0	2.0	/
CCOC(=O)CNS(=O)(=O)CCN1C(=O)c2ccccc2C1=O	18.8	13.9	3.7	0.1	2.0	3.5	/
CC(=O)Nc1ccc(NC(=O)COC(=O)c2ccc([N+](=O)[O-])o2)cc1	/	33.6*	12.4	12.3	15.0	1.0	85.3*
CCOc1ccc(-c2[nH]ncc2-c2ccc(Cl)cc2)c(O)c1	-1.8	-3.5	-9.6	-10.1	-17.8	-1.4	/
O=[N+]([O-])c1ccc(C=NN2CCOCC2)s1	/	47.8*	/	/	/	12.5	49.8*
CC(C)c1nc2ccc(Br)cn2c1NC1CCCC1	4.0	0.7	-5.2	-3.7	-8.0	-8.4	/
CCOc1cc(C(=S)N2CCCC2)ccc1OCc1ccccc1	-2.9	23.7	4.6	1.4	0.1	0.8	/
COc1ccc(-n2c(O)c(C=NCc3ccccn3)c3ccccc3c2=O)c(OC)c1	0.4	40.6*	5.8	-3.9	-12.7	-3.2	27.0
Cn1c(O)c(N=NC(=O)CNC(=O)c2ccccc2)c2ccccc21	0.0	9.7	0.8	6.1	-21.5	0.8	/
COc1ccc(-c2[nH]ncc2CN(C)CC2CCCCO2)cc1F (stereo not given)	15.7	1.4	-12.2	-12.2	7.9	0.6	/
O=C(NCCc1nc(-c2ccc(F)cc2)no1)c1ccc(F)cc1	/	-5.6	-3.5	1.6	5.4	1.4	/
Cc1cc(C=O)c(C)n1-c1ccc(Oc2ccc([N+](=O)[O-])cn2)cc1	-10.7	20.9	-8.7	-0.7	-7.9	0.0	/
COc1ccc(-c2nc(-c3ccccc3OC)no2)cc1OC	-6.6	40.0*	8.7	6.6	33.0	2.6	29.4
Nc1nc2ccccc2n1C(=O)c1ccco1	13.3	-1.6	/	/	/	-0.6	/
